Experimental data of several laboratories.
Each line is one published result; the experiments were not run side by side.
Target: High affinity nerve growth factor receptor (NTRK1, Homo sapiens, UniProt P04629)

Compound	observed	mode	technique	concentration	endpoint	result
C1=C/COCc2cc(ccc2OCCN2CCCC2)Nc2nccc(n2)-c2cccc(c2)COC/1	binding			0.1 µM	remaining binding	10%
CO[C@@H]1[C@H](N(C)C(=O)c2ccccc2)C[C@H]2O[C@]1(C)n1c3ccccc3c3c4c(c5c6ccccc6n2c5c31)C(=O)NC4	enzyme activity	inhibitor		1 µM	inhibition	98%
COc1ccc2oc(-c3ccc4nc(N)oc4c3)c/c(=N\c3ccccc3NC(=O)CCN)c2c1	binding			1 µM	remaining binding	88%
C[C@H]1CC[C@H](n2c3cnccc3c3cnc(Nc4ccc5c(n4)CCN(C(=O)CO)C5)nc32)CC1	cell-free assay		competition with immobilised ligand	1 µM	remaining binding	18%
N#Cc1ccc(NC(=O)Nc2ccccc2)cc1	cell-free assay		competition with immobilised ligand	25 µM	remaining binding	55%
COc1ccc2[nH]c3c4[nH]c5ccc(OC)cc5c4c4c(c3c2c1)C(=O)NC4=O	binding		competition with immobilised ligand	1 µM	remaining binding	40%
C=CC(=O)N1CCC([C@@H]2CCNc3c(C(N)=O)c(-c4ccc(Oc5ccccc5)cc4)nn32)CC1	cell-free assay			1 µM	inhibition	47%
CN(C)C(=O)c1cc2cnc(Nc3ccc(-c4ccc5c(=O)cc(N6CCOCC6)oc5c4)cc3)nc2n1C1CCCC1	binding		competition with immobilised ligand	1 µM	remaining binding	3.7%
CCCCC(=O)Nc1ccc(-c2ccc3ncn(CCC)c(=O)c3c2)cn1	binding		competition with immobilised ligand	0.5 µM	remaining binding	99%
